# Only a selection was taken, and hits are over-represented in it overall.
# CHOP inhibitor: CHOP inhibition in unfolded protein response; CHO-K1 CHOP-promoter luciferase, tunicamycin-induced, 15-18 h; inhibition, % at 10 µM; actives 3.8% (n = 220,000);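 active means compounds that reduced the stress-induced luciferase reporter signal by more than about 70% of percent inhibition, limit read from the data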;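 further: 0% = tunicamycin plus vehicle and 100% = wells without tunicamycin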
# UPR CHOP act: apoptotic UPR (CHOP) activation; actives 0.34% (n = 330,000); AID 449763; CHO-CHOP luciferase reporter, luminescence; percent of tunicamycin response over DMSO baseline; activation, % at 10 µM;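 active means at 10 µM dose, activation of 40% or more, normalized to positive control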;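 further: 100% = tunicamycin at 10 µg/mL and 0% = DMSO alone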
#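 Assay system: CHO-CHOP cells, stable luciferase reporter of PERK-eIF2a-CHOP signalling / Buffer or medium: F12 plus 10% serum / Compound dosing: one dose, 10 µM in 0.5% DMSO / Times: 6 h compound treatment, 37 °C / Technique: luciferase luminescence / Read-out: % reporter activation, DMSO baseline versus tunicamycin full activation / Benchmarks: tunicamycin and DMSO controls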
# XBP1 UPR activ: adaptive UPR (XBP1) activation | CHO-XBP1 luciferase reporter, IRE1-XBP1 UPR activation, luminescence; percent of tunicamycin response, DMSO as zero | activation, % at 20 µM | actives 0.33% (n = 330,000);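 active means versus positive control, 20 µM dose yields 30% or more activation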;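 further: 100% = tunicamycin at 10 µg/mL and 0% = DMSO only wells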
#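 Material: CHO-XBP1 cells stably carrying IRE1-XBP1-driven luciferase reporter | Medium: F12 with 10% serum | Compound dosing: 20 µM single concentration, DMSO 1% | Incubation: Overnight seeding at 37 °C, 6 h compound treatment at 37 °C | Detection: Steady-Glo luminescence read | Read-out basis: % activation of reporter signal versus tunicamycin and DMSO controls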
# Jurkat NFkB inh: lowers PMA/ionomycin-induced NF-kB signal in Jurkat cells. AID 435003. actives 0.53% (n = 330,000). inhibition, % at 4 µM. PMA/ionomycin-induced NF-kB luciferase reporter, luminescence; in the data active means inhibition above about 50%
# 697 NFkB inh: inhibitors of the PMA/ionomycin-induced NF-kB reporter in 697 B cells. actives 0.33% (n = 330,000). 697 B-cell NF-kB luciferase reporter, 16 h. inhibition, % at 4 µM. AID 435022; in the data active means inhibition above about 35%
# CHOP confirm: confirmation of CHOP induction inhibitors. inhibition, % at 10 µM. actives 45% (n = 2,100). shares compounds with CHOP inhibitor. CHO-CHOP promoter luciferase reporter, tunicamycin-induced, luminescence;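 active means mean of three repeat readings of reporter signal inhibition above a set limit, cut at about 70% in these data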;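 further: 0% = tunicamycin plus vehicle and 100% = wells lacking tunicamycin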
# Jurkat NFkB conf: inhibitors of the PMA/ionomycin-induced NF-kB reporter in Jurkat cells, retest; shares compounds with Jurkat NFkB inh; Jurkat NF-kB luciferase, 16 h; inhibition, % at 4 µM; actives 27% (n = 2,700);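 active means inhibition reaching about 45% at 4 µM in either replicate, limit read from the data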;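 further: plate controls were PMA/ionomycin stimulated DMSO wells for no effect and unstimulated DMSO wells for full effect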
# 697 NFkB conf: lowers PMA/ionomycin-induced NF-kB signal in 697 B cells | shares compounds with 697 NFkB inh | 697 B-cell NF-kB luciferase, 16 h | inhibition, % at 4 µM | actives 35% (n = 2,000); in the data active means inhibition mostly above about 28%, no sharp cut-off; inactive means mostly below about 22%
# CHOP UPR conf: confirmation of apoptotic unfolded protein response (CHOP) activators; shares compounds with UPR CHOP act; CHO-CHOP cells, CHOP-luciferase reporter luminescence; percent of tunicamycin response, DMSO as zero; activation, % at 10 µM; actives 64% (n = 1,000); AID 463112; in the data active means activation above about 33%;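 further: 0% = DMSO wells and 100% = tunicamycin 10 µg/mL wells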
# XBP1 UPR conf: confirmation of adaptive unfolded protein response (XBP1) activators; shares compounds with XBP1 UPR activ; CHO-XBP1 IRE1-XBP1 luciferase reporter, luminescence; activation, % at 20 µM; actives 63% (n = 1,000); AID 485299;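 active means reporter signal at least 30% of the positive control's activation in two or more of four replicate wells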;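 further: plate controls were DMSO negative control for no effect and tunicamycin 10 µg/mL positive control for full effect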
# * hit, by the source's call; nt = no result shown.
SMILES,CHOP inhibitor,UPR CHOP act,XBP1 UPR activ,Jurkat NFkB inh,697 NFkB inh,CHOP confirm,Jurkat NFkB conf,others
O=C(Nc1cccc(C(F)(F)F)c1)c1cccn(Cc2ccc3c(c2)OC(F)(F)O3)c1=O,39,0,-2,1,8,nt,nt,
COC(=O)[C@]12OC[C@]34C([C@@H](O)[C@@H]1O)[C@]1(C)CC(=O)C(O)=C(C)[C@@H]1C[C@H]3OC(=O)[C@H](O)[C@@H]24 (some centres not stated),104*,-5,-4,66*,-30,108*,86*,
CC(=O)O[C@@]12CO[C@@H]1C[C@@H](O)[C@@]1(C)C(=O)[C@H](O)C3=C(C)[C@@H](OC(=O)[C@H](O)[C@@H](NC(=O)c4ccccc4)c4ccccc4)C[C@@](O)([C@@H](OC(=O)c4ccccc4)C12)C3(C)C (some centres not stated),nt,-1,-2,65*,-27,nt,65*,
CC/C=C/CC(=O)N[C@@H](c1ccccc1)[C@@H](O)C(=O)O[C@H]1C[C@@]2(O)[C@@H](OC(=O)c3ccccc3)C3[C@](C)(C(=O)[C@H](OC(C)=O)C(=C1C)C2(C)C)[C@@H](O)C[C@H]1OC[C@@]31OC(C)=O (some centres not stated),nt,1,5,66*,-15,nt,63*,
O=C(O)c1ccccc1-c1ccc(C=C2C(=O)N(c3ccccc3)C(=S)N(c3ccccc3)C2=O)o1,nt,0,1,-7,-2,nt,nt,
CCC(=O)c1ccc(OCC(=O)N2CCN(CC(=O)Nc3ccccc3C(F)(F)F)CC2)cc1,nt,1,-4,26,-10,nt,nt,
COc1ccc(C[C@@H]2c3cc(O)c(OC)cc3CCN2C)cc1O,6,0,1,-8,-6,nt,nt,
COc1cc(/C=C2\C(=O)NC(=O)N(c3ccccc3)C2=O)cc(OC)c1OC,-30,-1,-3,-8,20,nt,nt,
O=C(/C=C/c1ccc(F)cc1)NC(=S)N1C[C@H]2C[C@H](C1)c1cccc(=O)n1C2,nt,0,-2,-3,15,nt,nt,
COc1ccc(-c2nc3ccc(C(=O)N4CCC5(CC4)OCCO5)cc3nc2-c2ccc(OC)cc2)cc1,nt,2,-1,-9,-3,nt,nt,
CCN1C(=O)C(=Cc2ccc(C)s2)C(=O)N(CC)C1=S,106*,9,9,1,-32,-23,nt,
CCOc1ccc(N2C(=O)/C(=C\c3cccs3)C(=O)NC2=S)cc1,106*,268*,-7,-8,5,-100,nt,CHOP UPR conf=63*
C[C@]12CCC3C(CC[C@H]4C[C@H](O)CC[C@]34C)C1C[C@H](O)[C@@H]2O (some centres not stated),nt,1,1,4,13,nt,nt,
Cc1ccc(N=C(/N=C(\N)N[N+](=O)[O-])Nc2ccc(C)cc2)cc1,nt,0,2,-20,4,nt,nt,
COc1cc2c(cc1O)[C@@H]1Cc3ccc(OC)c(O)c3CN1CC2,nt,-1,-4,58*,8,nt,27,
O=C(Nc1ccc(C(F)(F)F)cc1)c1cccn(Cc2ccc3c(c2)OC(F)(F)O3)c1=O,51,0,3,54*,0,nt,46,
Cc1ccccc1-n1c(O)c(/C=C2/C(c3ccccc3)=Nc3ccccc32)c(=O)[nH]c1=O,-41,4,14,53*,-93,nt,35,
Cc1ccc(N2C(=O)NC(=O)/C(=C/c3cnn(-c4ccc(C)cc4)c3)C2=O)cc1,102*,87*,3,4,-50,-79,nt,CHOP UPR conf=93*
C/C=C(\C)C(=O)N[C@@H](c1ccccc1)[C@@H](O)C(=O)O[C@H]1C[C@@]2(O)[C@@H](OC(=O)c3ccccc3)C3[C@](C)(C(=O)[C@H](OC(C)=O)C(=C1C)C2(C)C)[C@H](O)C[C@H]1OC[C@@]31OC(C)=O (some centres not stated),nt,2,-2,72*,2,nt,73*,
CN1[C@@H]2CC[C@H]1CC(OC1c3ccccc3CCc3ccccc31)C2 (some centres not stated),nt,-2,-6,-3,-20,nt,nt,
C[C@]12CCC3C(CC[C@H]4C[C@H](O)CC[C@]34C)C1[C@@H](O)C[C@@H]2O (some centres not stated),nt,-2,-1,-2,-11,nt,nt,
CC(=O)O[C@@]12CO[C@@H]1C[C@H](OC1OCC(O)C(O)C1O)[C@@]1(C)C(=O)[C@H](O)C3=C(C)[C@@H](OC(=O)[C@H](O)[C@@H](NC(=O)c4ccccc4)c4ccccc4)C[C@@](O)([C@@H](OC(=O)c4ccccc4)C12)C3(C)C (some centres not stated),nt,1,-1,48,-44,nt,nt,
COC(=O)C[C@]1(C(=O)OC)CN(C#N)N(c2ccc(Cl)cc2)C12c1ccccc1-c1ccccc12,nt,-10,-7,97*,-26,129*,77*,
CC(N)C(=O)OC(C)(C)Cc1ccc(Cl)cc1 (configuration not stated),0,-1,-5,0,-19,nt,nt,
O=c1ccc2c(O)c3ccoc3cc2o1,nt,0,0,-2,0,nt,nt,
C/C=C(\C)C(=O)OC1C(C)=C2C(C1OC(=O)CCCCC)C(C)(OC(C)=O)CC(OC(=O)CCC)C1(O)C2OC(=O)C1(C)O (configuration not stated),105*,22,61*,12,-262,125*,nt,697 NFkB conf=-296
O=C1NC(=O)N(Cc2ccccc2)C(=O)/C1=C\c1ccco1,106*,2,71*,-10,-21,-47,nt,XBP1 UPR conf=29*

# Screening data deposited in PubChem BioAssay by several laboratories.
